In ChEMBL document CHEMBL1136138, “HIV protease inhibitors with picomolar potency against PI-Resistant HIV-1 by extension of the P3 substituent” (Bioorg Med Chem Lett, 2003):

Experiments:
[1] = In vitro intrinsic clearance in human liver microsome; type: ADME; settings: liver microsomes
[2] = Oral bioavailability in dog (dose 5 mg/kg); type: ADME, organism-based, Canis lupus familiaris; settings: in vivo
[3] = Cmax was determine after peroral administration at 5 mg/kg in dog; type: ADME, organism-based, Canis lupus familiaris; set-up: dose 5 mg/kg, route oral; settings: in vivo, po
[4] = Half life period was determine after peroral administration at 5 mpk in dog; type: ADME, organism-based, Canis lupus familiaris; settings: in vivo, po, 5 mg/kg
[5] = Plasma clearance after peroral administration at 5 mg/kg in dog; type: ADME, organism-based, Canis lupus familiaris; set-up: dose 5 mg/kg, route oral; settings: po, read-out: Clp
Cytochrome P450 2C9 = Cytochrome P450 2C9 (Homo sapiens, UniProt P11712); test: In vitro inhibition of human liver microsome Cytochrome P450 2C9; type: ADME, microsomes
Cytochrome P450 2D6 = Cytochrome P450 2D6 (Homo sapiens, UniProt P10635); test: In vitro inhibition of human liver microsome Cytochrome P450 2D6; type: ADME, microsomes
Cytochrome P450 3A4 = Cytochrome P450 3A4 (Homo sapiens, UniProt P08684); test: In vitro inhibition of human liver microsome Cytochrome P450 3A4
MT4 [6] = test: Compound was tested for their ability to inhibit spread of PI-resistant HIV-1 (strain K-60C) viral infection in MT-4 human T-lymphoidcell; type: functional; settings: read-out: CIC95
Procedure, shortened: (§1)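 Spread of infection was measured in MT4 human T-lymphoid cells infected with viral constructs derived from the resistant clinical strains. The value is CIC95, the concentration that inhibits 95% of viral spread. "≤" and "≥" values are the lowest and highest concentrations tested.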

MT4 [7] = test: Compound was tested for their ability to inhibit spread of PI-resistant HIV-1 (strain Q-18C) viral infection in MT-4 human T-lymphoidcell; type: functional; settings: read-out: CIC95; procedure, shortened: as §1
MT4 [8] = test: Compound was tested for their ability to inhibit spread of PI-resistant HIV-1 (strain V-60C) viral infection in MT-4 human T-lymphoidcell; type: functional; settings: read-out: CIC95; procedure, shortened: as §1
[9] = target: T1, Human immunodeficiency virus type 1 protease (Human immunodeficiency virus 1, UniProt Q72874); test: Inhibitory activity against HIV-1 Protease from PI-resistant HIV-1 (strain K-60C)
[10] = target: T1, Human immunodeficiency virus type 1 protease; test: Inhibitory activity against HIV-1 Protease from PI-resistant HIV-1 (strain Q-18C)
[11] = target: T1, Human immunodeficiency virus type 1 protease; test: Inhibitory activity against HIV-1 Protease from wild-type NL4-3 virus
[12] = (§2) Area under curve was determine after peroral administration at 5 mpk in dog; type: ADME, organism-based, Canis lupus familiaris; settings: in vivo, po, 5 mg/kg
MT4 [13] = test: Compound was tested for their ability to inhibit spread of wild-type NL4-3 viral infection in MT-4 human T-lymphoidcell; type: functional; settings: read-out: CIC95
Procedure, shortened: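 Viral spread assay in MT4 human T-lymphoid cells infected with a viral construct derived from wild-type NL4-3. The read-out is CIC95, the concentration that blocks 95% of the spread of infection. Values marked ≤ or ≥ are the lowest or highest concentrations tested.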

[14] = target: T1, Human immunodeficiency virus type 1 protease; test: Inhibitory activity against HIV-1 Protease from PI-resistant HIV-1 (strain V-18C)
[15] = Oral bioavailability in dog (dose 10 mg/kg); type: ADME, organism-based, Canis lupus familiaris; settings: in vivo
[16] = Cmax was determine after peroral administration at 10 mpk in dog; type: ADME, organism-based, Canis lupus familiaris; set-up: dose 10 mpk, route oral; settings: in vivo, po, 10 mg/kg
Canis familiaris [17] = test: (§3) Area under curve was determine after peroral administration at 10 mpk in dog; type: ADME, organism-based, Canis lupus familiaris; settings: in vivo, po, 10 mg/kg
[18] = Half life period was determine after peroral administration at 10 mpk in dog; type: ADME, organism-based, Canis lupus familiaris; settings: in vivo, po, 10 mg/kg
Canis familiaris [19] = test: (§4) Plasma clearance after peroral administration at 10 mpk in dog; type: ADME, organism-based, Canis lupus familiaris; settings: in vivo, po, 10 mg/kg
[20] = Half life period was determine after peroral administration at 10 mpk in Rhesus; type: ADME, organism-based; settings: cercopithecidae, in vivo, po, 10 mg/kg
[21] = Oral bioavailability in Rhesus monkey (dose 10 mg/kg p.o.); type: ADME, organism-based, Macaca mulatta; settings: in vivo
[22] = Cmax was determine after peroral administration at 10 mpk in Rhesus; type: ADME, organism-based; set-up: dose 10 mpk, route oral; settings: cercopithecidae, in vivo, po, 10 mg/kg
[23] = Oral bioavailability after peroral administration at 5 mpk in Dog; type: ADME, organism-based, Canis lupus familiaris; settings: in vivo, 5 mg/kg
[24] = Area under curve was determine after peroral administration at 10 mpk in Rhesus; type: ADME; settings: cercopithecidae, in vivo, po, 10 mg/kg
[25] = Cmax was determine after peroral administration at 5 mpk in dog; type: ADME, organism-based, Canis lupus familiaris; set-up: dose 5 mpk, route oral; settings: in vivo, po, 5 mg/kg
[26] = Plasma clearance after peroral administration at 10 mpk in Rhesus; type: ADME, organism-based; settings: cercopithecidae, po, 10 mg/kg, read-out: Clp
Canis familiaris [27] = test: Plasma clearance after peroral administration at 5 mpk in dog; type: ADME, organism-based, Canis lupus familiaris; settings: in vivo, po, 5 mg/kg
Canis familiaris [28] = test: as §2; type: ADME, organism-based, Canis lupus familiaris; settings: in vivo, po, 5 mg/kg
MT4 [29] = test: Compound was testedm for their ability to inhibit spread of PI-resistant HIV-1 (strain V-60C) viral infection in MT-4 human T-lymphoidcell; type: functional; settings: read-out: CIC95; procedure, shortened: as §1
[30] = as §3; type: ADME, organism-based, Canis lupus familiaris; settings: in vivo, po, 10 mg/kg
[31] = as §4; type: ADME, organism-based, Canis lupus familiaris; settings: plasma, po, 10 mg/kg, read-out: Clp

Chain of Cytochrome P450 3A4 (P08684 whole entry): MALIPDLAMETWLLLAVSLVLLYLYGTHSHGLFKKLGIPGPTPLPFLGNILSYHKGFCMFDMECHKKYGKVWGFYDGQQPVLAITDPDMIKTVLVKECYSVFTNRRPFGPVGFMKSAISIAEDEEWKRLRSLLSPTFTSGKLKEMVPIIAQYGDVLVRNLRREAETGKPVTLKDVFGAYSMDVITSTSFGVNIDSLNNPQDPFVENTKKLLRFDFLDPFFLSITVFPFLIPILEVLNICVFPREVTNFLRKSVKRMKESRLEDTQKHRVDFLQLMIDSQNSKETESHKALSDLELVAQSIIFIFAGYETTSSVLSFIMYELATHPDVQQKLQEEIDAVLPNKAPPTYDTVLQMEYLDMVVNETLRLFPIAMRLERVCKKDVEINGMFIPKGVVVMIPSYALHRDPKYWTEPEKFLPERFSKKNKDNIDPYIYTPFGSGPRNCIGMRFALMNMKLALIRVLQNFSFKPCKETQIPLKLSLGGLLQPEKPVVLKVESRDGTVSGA
Chain of Cytochrome P450 2D6 (P10635 whole entry): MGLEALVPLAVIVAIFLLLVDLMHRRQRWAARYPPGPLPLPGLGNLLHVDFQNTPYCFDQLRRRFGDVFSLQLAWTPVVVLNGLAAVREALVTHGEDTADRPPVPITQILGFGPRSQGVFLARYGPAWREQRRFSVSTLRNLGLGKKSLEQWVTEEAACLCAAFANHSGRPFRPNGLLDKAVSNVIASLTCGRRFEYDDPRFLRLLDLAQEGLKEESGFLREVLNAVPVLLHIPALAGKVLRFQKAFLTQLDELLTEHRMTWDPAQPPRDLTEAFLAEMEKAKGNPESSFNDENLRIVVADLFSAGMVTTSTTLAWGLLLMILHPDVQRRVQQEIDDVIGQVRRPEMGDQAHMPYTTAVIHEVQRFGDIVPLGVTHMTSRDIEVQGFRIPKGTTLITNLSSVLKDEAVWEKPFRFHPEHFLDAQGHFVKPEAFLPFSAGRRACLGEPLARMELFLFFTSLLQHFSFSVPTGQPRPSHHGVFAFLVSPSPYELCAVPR
Chain of Cytochrome P450 2C9 (P11712 whole entry): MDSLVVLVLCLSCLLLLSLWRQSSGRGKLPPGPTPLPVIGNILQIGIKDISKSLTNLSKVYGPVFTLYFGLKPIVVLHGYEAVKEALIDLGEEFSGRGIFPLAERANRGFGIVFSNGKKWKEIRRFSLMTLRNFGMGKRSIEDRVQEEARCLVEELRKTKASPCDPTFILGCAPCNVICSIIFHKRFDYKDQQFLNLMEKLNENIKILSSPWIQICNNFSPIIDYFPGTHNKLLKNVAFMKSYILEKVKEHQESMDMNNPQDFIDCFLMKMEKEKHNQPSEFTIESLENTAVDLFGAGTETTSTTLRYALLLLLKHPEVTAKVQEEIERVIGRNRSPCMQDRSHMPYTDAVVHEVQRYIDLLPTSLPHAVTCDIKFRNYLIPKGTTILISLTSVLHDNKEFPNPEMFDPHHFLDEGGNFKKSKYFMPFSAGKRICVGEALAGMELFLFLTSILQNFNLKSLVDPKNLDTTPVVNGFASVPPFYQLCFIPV

Structure (SMILES) | CLint scaled [1] [mL/min/kg] | bioavailability [2] [%] | Cmax [3] [µM] | half-life [4] [min] | IC50 (Cytochrome P450 2C9) [nM] | IC50 (Cytochrome P450 2D6) [nM] | IC50 (Cytochrome P450 3A4) [nM] | IC95 (MT4 [6]) [nM] | IC95 (MT4 [7]) [nM] | IC95 (MT4 [8]) [nM] | IC50 [9] [nM] | IC50 [10] [nM] | IC50 [11] [nM] | IC95 (MT4 [13]) [nM] | IC50 [14] [nM] | bioavailability [15] [%] | half-life [18] [min] | Clp (Canis familiaris [27]) [mL/min/kg] | AUC (Canis familiaris [28]) [µM·h] | also measured
O=C(N[C@H]1c2ccccc2OC[C@H]1O)[C@H](Cc1ccccc1)C[C@H](O)CN1CCN(Cc2ccc(-c3ccncc3)o2)C[C@H]1C(=O)NCC(F)(F)F | 133 | 55 | 5.3 | 60 | 5500 | 530 | 320 | 15 | 31 | 31 | 0.6 | 0.8 | 0.08 | ≤ 8 | 1.3 | – | – | – | – | CL/F [5]: 24.5 mL/min/kg; AUC [12]: 2.6 µM·h
O=C(N[C@H]1c2ccccc2OC[C@H]1O)[C@H](Cc1ccccc1)C[C@H](O)CN1CCN(Cc2ccc(-c3ccccn3)o2)C[C@H]1C(=O)NCC(F)(F)F | 655 | – | – | – | > 30000 | 29600 | 5200 | 31 | 15 | 15 | 0.5 | 0.4 | – | ≤ 8 | 0.7 | 4 | 50 | – | – | Cmax [16]: 0.9 µM; AUC (Canis familiaris [17]): 0.4 µM·h; Clp (Canis familiaris [19]): 33.5 mL/min/kg
CC(C)(c1ccc(-c2ccncc2)o1)N1CCN(C[C@@H](O)C[C@@H](Cc2ccccc2)C(=O)N[C@H]2c3ccccc3OC[C@H]2O)[C@H](C(=O)NCC(F)(F)F)C1 | 19 | – | – | 70 | 410 | 360 | 10 | – | – | 12 | 0.3 | 0.1 | 0.05 | ≤ 8 | 1.2 | – | – | 22.5 | 11.3 | half-life [20]: 91 min; bioavailability [21]: 90%; Cmax [22]: 4.4 µM; bioavailability [23]: 100%; AUC [24]: 9.9 µM·h; Cmax [25]: 7.3 µM; CL/F [26]: 20.4 mL/min/kg
O=C(N[C@H]1c2ccccc2OC[C@H]1O)[C@H](Cc1ccccc1)C[C@H](O)CN1CCN(Cc2ccc(-c3cccnc3)o2)C[C@H]1C(=O)NCC(F)(F)F | 233 | 2 | 0.2 | 41 | > 30000 | 6400 | 440 | 15 | – | – | 0.3 | – | 0.03 | ≤ 8 | 0.7 | – | – | 25.2 | 0.1 | IC95 (MT4 [29]): 15 nM
CC(C)(C)NC(=O)[C@@H]1CN(Cc2cccnc2)CCN1C[C@@H](O)C[C@@H](Cc1ccccc1)C(=O)N[C@H]1c2ccccc2C[C@H]1O.O | – | – | – | – | – | – | – | > 1000 | > 1000 | > 1000 | – | – | – | 50 | – | 72 | 28 | – | – | AUC [30]: 12.5 µM·h; CL/F [31]: 16 mL/min/kg
CC(C)(c1cc2cnccc2o1)N1CCN(C[C@@H](O)C[C@@H](Cc2ccccc2)C(=O)N[C@H]2c3ccccc3OC[C@H]2O)[C@H](C(=O)NCC(F)(F)F)C1 | – | – | – | – | – | – | – | 250 | 62 | 62 | 5.8 | 1.6 | – | ≤ 8 | 5.2 | – | – | – | – | –
